ChEMBL document CHEMBL1141651, “Discovery of a potent, selective, and orally active proteasome inhibitor for the treatment of cancer” (J Med Chem, 2008)

Experiments:
[1] = Half life in Sprague-Dawley rat at 0.8 mg/kg, po; format: ADME, organism-based; parameters: dose 0.8 mg/kg, route oral; details: in vivo
Outline: (§1)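 Female Sprague–Dawley rats and CD-1 mice each received a single iv or oral (po) dose. Terminal half-life and systemic clearance were estimated from plasma exposure over time, alongside AUC0→∞, Vss and absolute oral bioavailability.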

[2] = Oral bioavailability in Sprague-Dawley rat at 0.8 mg/kg; format: ADME, organism-based; details: in vivo
Outline: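 Female Sprague-Dawley rats given a single iv dose (0.2 mg/kg) and a single oral dose (0.8 mg/kg). Plasma AUC0-∞ was determined, and absolute oral bioavailability F (%) was derived by comparing oral with iv exposure.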

[3] = Half life in CD1 mouse at 4 mg/kg, iv; format: ADME, organism-based; parameters: dose 4 mg/kg, route intravenous; details: in vivo; outline: as §1
[4] = AUC (0 to infinity) in CD1 mouse at 4 mg/kg, iv; format: ADME, organism-based; parameters: time infinity, dose 4 mg/kg, route intravenous; details: plasma
Outline: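 CD-1 mice received a single dose by the iv or oral route. AUC from 0 to infinity was reported with terminal half-life, Vss, clearance and absolute oral bioavailability.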

[5] = Clearance in CD1 mouse at 4 mg/kg, iv; format: ADME, organism-based; parameters: dose 4 mg/kg, route intravenous; details: in vivo; outline: as §1
[6] = Half life in CD1 mouse at 10 mg/kg, po; format: ADME, organism-based; parameters: dose 10 mg/kg, route oral; details: in vivo; outline: as §1
Caspase-7 (Homo sapiens) = Caspase-7 (Homo sapiens) (UniProt P55210); experiment: Inhibition of human caspase 7 at 10 uM
Caspase-9 (Homo sapiens) = Caspase-9 (Homo sapiens) (UniProt P55211); experiment: Inhibition of human caspase 9 at 10 uM
[7] = molecular target: Dipeptidyl peptidase 4 (Homo sapiens) (UniProt P27487); experiment: Inhibition of human DPP4 at 10 uM
[8] = molecular target: Neprilysin (Homo sapiens) (UniProt P08473); experiment: Inhibition of human NEP at 10 uM
[9] = molecular target: Plasminogen (Homo sapiens) (UniProt P00747); experiment: Inhibition of human plasmin at 10 uM
Homo sapiens [10] = organism: Homo sapiens; experiment: Inhibition of human chymotrypsin at 10 uM
[11] = Inhibition of chymotrypsin-like activity of human erythrocyte 20S proteasome
Outline: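 Isolated 20S proteasome purified from human erythrocytes was tested in a fluorimetric kinetic assay of chymotrypsin-like activity. Potency is reported as IC50.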

[12] = Inhibition of bovine alpha chymotrypsin; parameters: species or system Bos taurus
A2780 = experiment: Cytotoxicity against human A2780 cells; format: functional, cell-based
Outline: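 Antiproliferative activity was measured in A2780 ovarian carcinoma cells with a standard colorimetric assay of cell proliferation and viability. Results are expressed as IC50.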

[13] = Volume of distribution at steady state in Sprague-Dawley rat at 0.2 mg/kg, iv; format: ADME, organism-based; parameters: dose 0.2 mg/kg, route intravenous; details: in vivo, read-out: Vdss
Outline: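 Single-dose pharmacokinetics after iv or oral administration in female Sprague–Dawley rats and in CD-1 mice; plasma exposure (AUC0–∞) used to derive steady-state volume of distribution, clearance, terminal half-life and absolute oral bioavailability.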

[14] = Oral bioavailability in CD1 mouse at 10 mg/kg; format: ADME, organism-based; details: in vivo
Outline: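 CD-1 mice given a single iv dose (4 mg/kg) and a single oral (po) dose (10 mg/kg). Plasma AUC0-∞ was measured, and absolute oral bioavailability F (%) was calculated from the oral versus iv exposure.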

Cytochrome P450 1A2 = Cytochrome P450 1A2 (Homo sapiens, UniProt P05177); experiment: Inhibition of human recombinant CYP1A2 upto 30 uM; format: ADME; details: recombinant enzyme
Outline: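 Recombinant human cytochrome P-450 isoforms were tested with fluorescent P-450 substrates, at test concentrations up to 30 µM.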

Cytochrome P450 2C19 = Cytochrome P450 2C19 (Homo sapiens, UniProt P33261); experiment: Inhibition of human recombinant CYP2C19 upto 30 uM; format: ADME; details: recombinant enzyme
Outline: (§2)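 Recombinant human P-450 isoforms (1A2, 2C9, 2C19, 2D6) with fluorescent P-450 substrates; tested at concentrations up to 30 µM to gauge inhibition.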

Cytochrome P450 2D6 = Cytochrome P450 2D6 (Homo sapiens, UniProt P10635); experiment: Inhibition of human recombinant CYP2D6 upto 30 uM; format: ADME; details: recombinant enzyme; outline: as §2
Cytochrome P450 3A4 = Cytochrome P450 3A4 (Homo sapiens, UniProt P08684); experiment: Inhibition of human recombinant CYP3A4; format: ADME
[15] = molecular target: Pro-cathepsin H (Homo sapiens) (UniProt P09668); experiment: Inhibition of human cathepsin H at 10 uM
[16] = molecular target: Procathepsin L (Homo sapiens) (UniProt P07711); experiment: Inhibition of human cathepsin L at 10 uM
[17] = molecular target: Cathepsin S (Homo sapiens) (UniProt P25774); experiment: Inhibition of human cathepsin S at 10 uM
[18] = molecular target: Cathepsin Z (Homo sapiens) (UniProt Q9UBR2); experiment: Inhibition of human cathepsin Z at 10 uM
Chymase = Chymase (Homo sapiens, UniProt P23946); experiment: Inhibition of human chymase
[19] = molecular target: Coagulation factor X (Homo sapiens) (UniProt P00742); experiment: Inhibition of human factor 10a at 10 uM
[20] = molecular target: Protease (Human immunodeficiency virus 1) (UniProt Q9YQ12); experiment: Inhibition of HIV1 protease at 10 uM
[21] = molecular target: Interstitial collagenase (Homo sapiens) (UniProt P03956); experiment: Inhibition of human MMP1 at 10 uM
[22] = molecular target: 72 kDa type IV collagenase (Homo sapiens) (UniProt P08253); experiment: Inhibition of human MMP2 at 10 uM
[23] = molecular target: Stromelysin-1 (Homo sapiens) (UniProt P08254); experiment: Inhibition of human MMP3 at 10 uM
[24] = molecular target: Matrilysin (Homo sapiens) (UniProt P09237); experiment: Inhibition of human MMP7 at 10 uM
[25] = molecular target: Macrophage metalloelastase (Homo sapiens) (UniProt P39900); experiment: Inhibition of human MMP12 at 10 uM
Caspase-1 (Homo sapiens) = Caspase-1 (Homo sapiens) (UniProt P29466); experiment: Inhibition of human caspase 1 at 10 uM
Caspase-2 (Homo sapiens) = Caspase-2 (Homo sapiens) (UniProt P42575); experiment: Inhibition of human caspase 2 at 10 uM
Renin (Homo sapiens) = Renin (Homo sapiens) (UniProt P00797); experiment: Inhibition of human renin at 10 uM
[26] = molecular target: Prothrombin (Homo sapiens) (UniProt P00734); experiment: Inhibition of human thrombin at 10 uM
[27] = molecular target: Tissue-type plasminogen activator (Homo sapiens) (UniProt P00750); experiment: Inhibition of human TPA at 10 uM
Homo sapiens [28] = organism: Homo sapiens; experiment: Inhibition of human tryptase at 10 uM
[29] = molecular target: Neutrophil elastase (Homo sapiens) (UniProt P08246); experiment: Inhibition of human neutrophil elastase 2 at 10 uM
Sus scrofa = organism: Sus scrofa; experiment: Inhibition of pig pancreatic elastase 1 at 10 uM
[30] = molecular target: Disintegrin and metalloproteinase domain-containing protein 17 (Homo sapiens) (UniProt P78536); experiment: Inhibition of human TACE at 10 uM
[31] = Metabolic stability in mouse liver microsomes; format: ADME, Microsome
[32] = Metabolic stability in rat liver microsomes; format: ADME, Microsome
[33] = Metabolic stability in human liver microsomes; format: ADME, Microsome
[34] = Protein binding in mouse plasma; format: ADME, cell-free; details: read-out: PPB (converted)
[35] = Protein binding in rat plasma; format: ADME, cell-free; details: read-out: PPB (converted)
[36] = Protein binding in dog plasma; format: ADME, cell-free, Canis lupus familiaris; details: read-out: PPB (converted)
Neutrophil elastase = Neutrophil elastase (Homo sapiens, UniProt P08246); experiment: Inhibition of human neutrophil elastase 2
Chain of Neutrophil elastase (P08246 whole entry): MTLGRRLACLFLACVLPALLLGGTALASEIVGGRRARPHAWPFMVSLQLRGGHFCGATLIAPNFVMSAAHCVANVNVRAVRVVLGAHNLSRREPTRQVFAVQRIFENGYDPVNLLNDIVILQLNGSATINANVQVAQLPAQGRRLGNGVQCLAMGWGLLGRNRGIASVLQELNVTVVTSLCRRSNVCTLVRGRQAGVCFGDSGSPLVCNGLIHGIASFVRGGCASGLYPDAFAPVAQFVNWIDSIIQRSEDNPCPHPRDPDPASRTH

Chain of Caspase-9 (Homo sapiens) (P55211 1-315 limits assumed): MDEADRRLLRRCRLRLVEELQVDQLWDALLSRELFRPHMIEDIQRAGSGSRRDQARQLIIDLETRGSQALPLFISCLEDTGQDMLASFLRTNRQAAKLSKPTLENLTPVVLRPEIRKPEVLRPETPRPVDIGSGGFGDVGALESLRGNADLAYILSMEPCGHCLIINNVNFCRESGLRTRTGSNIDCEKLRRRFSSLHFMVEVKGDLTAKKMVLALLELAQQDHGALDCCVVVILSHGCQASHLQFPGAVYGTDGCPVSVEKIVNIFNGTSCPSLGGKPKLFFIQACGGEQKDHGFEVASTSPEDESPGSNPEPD
Chain of Caspase-9 (Homo sapiens) (P55211 331-416 limits assumed): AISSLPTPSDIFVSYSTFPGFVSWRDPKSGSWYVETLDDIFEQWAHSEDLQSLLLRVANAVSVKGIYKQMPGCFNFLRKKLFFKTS
Chain of Plasminogen (Homo sapiens) (P00747 97-580 limits assumed): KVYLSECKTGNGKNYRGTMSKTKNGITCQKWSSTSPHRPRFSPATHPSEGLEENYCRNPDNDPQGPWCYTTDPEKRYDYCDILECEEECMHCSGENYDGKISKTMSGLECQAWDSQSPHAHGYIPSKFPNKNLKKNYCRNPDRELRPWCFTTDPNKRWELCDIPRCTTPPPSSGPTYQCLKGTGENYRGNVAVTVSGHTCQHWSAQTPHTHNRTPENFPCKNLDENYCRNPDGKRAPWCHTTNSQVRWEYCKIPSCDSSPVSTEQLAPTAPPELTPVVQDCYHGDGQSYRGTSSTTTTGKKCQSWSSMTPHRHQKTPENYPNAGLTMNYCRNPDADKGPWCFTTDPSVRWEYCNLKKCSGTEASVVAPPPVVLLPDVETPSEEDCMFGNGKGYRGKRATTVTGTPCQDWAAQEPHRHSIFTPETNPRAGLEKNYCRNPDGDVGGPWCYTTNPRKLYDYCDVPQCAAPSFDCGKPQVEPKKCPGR
Chain of Plasminogen (Homo sapiens) (P00747 581-810 limits assumed): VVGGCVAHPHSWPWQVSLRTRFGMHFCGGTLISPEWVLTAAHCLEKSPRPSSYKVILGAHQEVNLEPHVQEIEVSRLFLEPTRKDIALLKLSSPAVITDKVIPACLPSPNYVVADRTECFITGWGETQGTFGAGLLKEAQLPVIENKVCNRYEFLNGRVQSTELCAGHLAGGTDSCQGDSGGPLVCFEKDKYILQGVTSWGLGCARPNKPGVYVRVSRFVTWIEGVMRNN
Chain of Renin (Homo sapiens) (P00797 whole entry): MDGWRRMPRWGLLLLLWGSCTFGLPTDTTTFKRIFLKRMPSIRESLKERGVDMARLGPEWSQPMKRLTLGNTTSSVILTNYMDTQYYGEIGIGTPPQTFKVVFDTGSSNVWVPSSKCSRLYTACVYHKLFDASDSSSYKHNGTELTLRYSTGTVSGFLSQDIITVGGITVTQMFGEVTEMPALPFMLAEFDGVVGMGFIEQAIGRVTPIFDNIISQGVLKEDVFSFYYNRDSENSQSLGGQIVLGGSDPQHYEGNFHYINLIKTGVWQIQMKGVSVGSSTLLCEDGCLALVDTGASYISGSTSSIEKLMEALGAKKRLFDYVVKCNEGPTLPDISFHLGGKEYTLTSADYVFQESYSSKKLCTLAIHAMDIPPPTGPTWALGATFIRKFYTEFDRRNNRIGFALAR
Chain of Disintegrin and metalloproteinase domain-containing protein 17 (Homo sapiens) (P78536 whole entry, the tested form may be a part): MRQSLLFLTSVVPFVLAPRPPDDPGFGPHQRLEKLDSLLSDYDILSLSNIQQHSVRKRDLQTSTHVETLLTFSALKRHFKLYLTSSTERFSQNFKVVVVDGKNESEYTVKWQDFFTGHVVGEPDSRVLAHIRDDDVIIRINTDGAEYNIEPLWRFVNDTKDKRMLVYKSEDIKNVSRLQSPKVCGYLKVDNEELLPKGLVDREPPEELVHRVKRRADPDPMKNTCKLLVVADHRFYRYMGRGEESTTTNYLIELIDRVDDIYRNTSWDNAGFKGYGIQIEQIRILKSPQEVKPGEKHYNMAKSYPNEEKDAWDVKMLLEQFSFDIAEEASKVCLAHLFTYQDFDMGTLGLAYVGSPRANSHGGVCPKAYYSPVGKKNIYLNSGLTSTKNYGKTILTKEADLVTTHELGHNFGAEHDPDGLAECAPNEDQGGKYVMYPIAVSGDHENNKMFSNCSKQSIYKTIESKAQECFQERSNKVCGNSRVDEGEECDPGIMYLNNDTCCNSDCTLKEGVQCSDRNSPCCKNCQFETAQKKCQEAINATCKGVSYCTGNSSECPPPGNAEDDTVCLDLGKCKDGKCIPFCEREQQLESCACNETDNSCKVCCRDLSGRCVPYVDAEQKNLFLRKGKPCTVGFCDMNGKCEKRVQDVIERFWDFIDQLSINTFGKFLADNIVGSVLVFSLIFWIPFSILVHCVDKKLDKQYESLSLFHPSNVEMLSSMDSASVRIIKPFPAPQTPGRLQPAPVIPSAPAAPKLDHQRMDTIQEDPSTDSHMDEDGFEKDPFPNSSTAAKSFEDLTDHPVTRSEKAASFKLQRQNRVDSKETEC
Chain of 72 kDa type IV collagenase (Homo sapiens) (P08253 110-660 limits assumed): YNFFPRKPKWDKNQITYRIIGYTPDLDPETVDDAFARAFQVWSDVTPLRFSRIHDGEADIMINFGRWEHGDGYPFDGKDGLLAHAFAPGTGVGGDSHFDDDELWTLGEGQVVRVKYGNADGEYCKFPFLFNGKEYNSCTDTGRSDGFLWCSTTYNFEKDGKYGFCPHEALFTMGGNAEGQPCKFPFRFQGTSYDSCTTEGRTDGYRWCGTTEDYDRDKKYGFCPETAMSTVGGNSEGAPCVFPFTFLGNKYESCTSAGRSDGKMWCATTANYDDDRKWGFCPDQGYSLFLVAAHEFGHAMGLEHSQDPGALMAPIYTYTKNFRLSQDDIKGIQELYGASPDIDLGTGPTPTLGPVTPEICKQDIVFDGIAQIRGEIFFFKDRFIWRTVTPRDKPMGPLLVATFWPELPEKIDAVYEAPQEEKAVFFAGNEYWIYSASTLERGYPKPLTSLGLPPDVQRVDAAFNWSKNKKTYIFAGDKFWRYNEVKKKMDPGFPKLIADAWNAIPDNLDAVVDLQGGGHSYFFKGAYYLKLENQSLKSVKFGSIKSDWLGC
Chain of Procathepsin L (Homo sapiens) (P07711 114-333 limits assumed): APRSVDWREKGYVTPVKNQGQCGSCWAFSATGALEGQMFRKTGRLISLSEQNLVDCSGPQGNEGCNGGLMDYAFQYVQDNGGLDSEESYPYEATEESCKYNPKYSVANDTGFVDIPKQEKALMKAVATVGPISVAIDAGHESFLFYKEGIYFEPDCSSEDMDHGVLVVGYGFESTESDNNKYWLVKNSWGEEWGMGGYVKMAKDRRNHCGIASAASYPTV
Chain of Neutrophil elastase (Homo sapiens) (P08246 whole entry): as the sequence (P08246 whole entry) above
Chain of Dipeptidyl peptidase 4 (Homo sapiens) (P27487 whole entry, looked up): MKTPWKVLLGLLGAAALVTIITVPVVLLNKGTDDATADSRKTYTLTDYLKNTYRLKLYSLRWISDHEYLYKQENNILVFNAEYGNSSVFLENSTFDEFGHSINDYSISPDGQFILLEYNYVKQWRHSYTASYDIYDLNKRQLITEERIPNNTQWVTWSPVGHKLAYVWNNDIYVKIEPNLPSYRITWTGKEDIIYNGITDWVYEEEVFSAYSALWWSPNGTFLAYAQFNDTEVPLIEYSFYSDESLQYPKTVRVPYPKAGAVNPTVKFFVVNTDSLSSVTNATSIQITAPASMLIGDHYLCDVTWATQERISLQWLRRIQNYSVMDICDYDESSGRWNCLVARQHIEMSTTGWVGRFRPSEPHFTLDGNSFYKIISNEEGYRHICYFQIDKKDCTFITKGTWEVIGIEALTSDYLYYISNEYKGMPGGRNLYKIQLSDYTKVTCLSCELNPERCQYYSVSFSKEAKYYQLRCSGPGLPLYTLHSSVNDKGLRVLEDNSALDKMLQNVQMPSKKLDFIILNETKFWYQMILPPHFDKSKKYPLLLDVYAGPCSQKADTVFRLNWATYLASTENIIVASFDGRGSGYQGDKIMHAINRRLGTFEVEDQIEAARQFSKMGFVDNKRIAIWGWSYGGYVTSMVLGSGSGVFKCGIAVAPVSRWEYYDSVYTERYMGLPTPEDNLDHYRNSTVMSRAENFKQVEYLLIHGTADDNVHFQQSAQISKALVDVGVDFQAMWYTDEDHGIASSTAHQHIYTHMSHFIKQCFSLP
Chain of Coagulation factor X (Homo sapiens) (P00742 41-179 limits assumed): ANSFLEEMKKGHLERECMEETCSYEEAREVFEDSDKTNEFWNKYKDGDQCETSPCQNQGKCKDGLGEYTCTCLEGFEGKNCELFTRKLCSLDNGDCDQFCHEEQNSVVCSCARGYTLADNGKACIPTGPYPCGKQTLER
Chain of Coagulation factor X (Homo sapiens) (P00742 235-488 limits assumed): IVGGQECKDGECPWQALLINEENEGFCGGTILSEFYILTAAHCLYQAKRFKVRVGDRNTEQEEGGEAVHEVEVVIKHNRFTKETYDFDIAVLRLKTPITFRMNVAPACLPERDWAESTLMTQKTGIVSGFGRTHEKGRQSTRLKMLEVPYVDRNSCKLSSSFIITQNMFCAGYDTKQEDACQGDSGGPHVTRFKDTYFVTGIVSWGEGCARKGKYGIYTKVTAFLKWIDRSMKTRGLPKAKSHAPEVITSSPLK
Chain of Chymase (P23946 whole entry): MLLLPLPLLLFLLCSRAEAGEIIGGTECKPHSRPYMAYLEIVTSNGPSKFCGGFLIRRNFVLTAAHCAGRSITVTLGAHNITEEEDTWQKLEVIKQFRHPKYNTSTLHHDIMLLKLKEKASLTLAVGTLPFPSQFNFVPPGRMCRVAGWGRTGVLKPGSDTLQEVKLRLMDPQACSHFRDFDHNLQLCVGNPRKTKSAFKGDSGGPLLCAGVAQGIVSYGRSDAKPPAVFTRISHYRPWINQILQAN

Question: Which results are given for `CC(C)C[C@H](NC(=O)[C@@H](NC(=O)c1cccc(-c2ccccc2)n1)[C@@H](C)O)B(O)O` [DELANZOMIB]?
Answer: half-life [1]: 86 h; bioavailability [2]: 54%; half-life [3]: 15 h; AUC(0-inf) [4]: 2910 ng·h/mL; clearance [5]: 23.3 mL/min/kg; half-life [6]: 53 h; inhibition (Caspase-7 (Homo sapiens)): 0%; inhibition (Caspase-9 (Homo sapiens)): -1%; inhibition [7]: -5%; inhibition [8]: 12%; inhibition [9]: -1%; inhibition (Homo sapiens [10]): 59%; IC50 [11]: 0.0038 µM; IC50 [12]: 1.5 µM; IC50 (A2780): 0.0137 µM; Vd [13]: 18.1 L/kg; bioavailability [14]: 39%; Activity (Cytochrome P450 1A2): Not Active; Activity (Cytochrome P450 2C19): Not Active; Activity (Cytochrome P450 2D6): Not Active; IC50 (Cytochrome P450 3A4): 3.5 µM; inhibition [15]: 6%; inhibition [16]: 27%; inhibition [17]: 12%; inhibition [18]: 5%; IC50 (Chymase): 3.53 µM; inhibition [19]: -2%; inhibition [20]: 1%; inhibition [21]: 1%; inhibition [22]: -5%; inhibition [23]: -3%; inhibition [24]: -3%; inhibition [25]: 4%; inhibition (Caspase-1 (Homo sapiens)): 1%; inhibition (Caspase-2 (Homo sapiens)): 1%; inhibition (Renin (Homo sapiens)): -3%; inhibition [26]: 12%; inhibition [27]: 0%; inhibition (Homo sapiens [28]): -3%; inhibition [29]: 72%; inhibition (Sus scrofa): -6%; inhibition [30]: 1%; half-life [31]: > 0.667 h; half-life [32]: 0.25 h; half-life [33]: > 0.667 h; fraction unbound [34]: 0.001; fraction unbound [35]: 0.001; fraction unbound [36]: 0.001; IC50 (Neutrophil elastase): 3.55 µM
